Reference: ChEMBL document CHEMBL1138238, “Synthesis and evaluation of 3-aryloxymethyl-1,2-dimethylindole-4,7-diones as mechanism-based inhibitors of NAD(P)H:quinone oxidoreductase 1 (NQO1) activity” (J Med Chem, 2007)

Assays:
[1] = target: NAD(P)H dehydrogenase [quinone] 1 (Homo sapiens) (UniProt P15559); test: Inhibition of human recombinant NQO1 expressed in MIA PaCa2 cells at 10 to 100 nM after 1 hrs; type: cell-based; settings: MIA PaCa-2
Summary of the method: (§1)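 MIA PaCa-2 cells (1×10^6, plated the day before) exposed to indolequinone (1 nM–10 μM) in complete medium for 1 h. Cells then washed in PBS, scraped into 50 mM K phosphate pH 7.4 with 250 mM sucrose and 5 μM FAD, and sonicated on ice. NQO1 activity in sonicates measured as 0.2 mM NADH-dependent reduction of 40 μM DCPIP, read at 600 nm for 1 min at 32 °C.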

MIA PaCa-2 [2] = test: Cytotoxicity against human MIA PaCa2 cells after 4 hrs by MTT assay; type: functional, cell-based; settings: MIA PaCa-2, 4 h
MIA PaCa-2 [3] = test: Cytotoxicity against human MIA PaCa2 cells after 72 hrs by MTT assay; type: functional, cell-based; settings: MIA PaCa-2, 72 h
[4] = target: NAD(P)H dehydrogenase [quinone] 1 (Homo sapiens) (UniProt P15559); test: Inhibition of human recombinant NQO1 expressed in MIA PaCa2 cells at <10 nM after 1 hrs; type: cell-based; settings: MIA PaCa-2; summary of the method: as §1
[5] = target: NAD(P)H dehydrogenase [quinone] 1 (Homo sapiens) (UniProt P15559); test: Inhibition of human recombinant NQO1 expressed in MIA PaCa2 cells at 5000 to 10000 nM after 1 hrs; type: cell-based; settings: MIA PaCa-2; summary of the method: as §1

Sequence of NAD(P)H dehydrogenase [quinone] 1 (Homo sapiens) (P15559 whole entry): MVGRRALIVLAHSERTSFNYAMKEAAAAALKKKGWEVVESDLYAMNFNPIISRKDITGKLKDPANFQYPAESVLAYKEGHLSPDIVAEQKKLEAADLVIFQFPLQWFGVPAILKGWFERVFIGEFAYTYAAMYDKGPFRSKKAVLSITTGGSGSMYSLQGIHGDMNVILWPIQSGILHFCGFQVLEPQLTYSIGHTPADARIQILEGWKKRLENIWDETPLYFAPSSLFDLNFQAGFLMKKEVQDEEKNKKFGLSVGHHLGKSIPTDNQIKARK

Compound	inhibition [1] [%]	IC50 (MIA PaCa-2 [2]) [nM]	IC50 (MIA PaCa-2 [3]) [nM]	inhibition [4] [%]	inhibition [5] [%]
COC1=CC(=O)c2c(c(COc3cccnc3)c(C)n2C)C1=O	> 90	904	562		
COC1=CC(=O)c2c(COc3c(F)cc(F)cc3F)c(C)n(C)c2C1=O	> 90	452	212		
O=[N+]([O-])c1ccccc1O [NITROPHENOLATE]		6080	16400		
Oc1ccc(F)cc1		12400	13200		
COC1=CC(=O)c2c(c(COc3ccc([N+](=O)[O-])cc3)c(C)n2C)C1=O	> 90	629	508		
COC1=CC(=O)c2c(c(COc3ccncc3)c(C)n2C)C1=O		2010	2170		
Oc1c(F)cc(F)cc1F		36400	38100		
COC1=CC(=O)c2c(COc3cccc([N+](=O)[O-])c3)c(C)n(C)c2C1=O	> 90	351	257		
COC1=CC(=O)c2c(c(COc3c(F)cc(F)cc3F)c(C)n2C)C1=O		427	86		
Oc1ccncc1		43200	17800		
COC1=CC(=O)c2c(c(COc3ccccc3[N+](=O)[O-])c(C)n2C)C1=O		345	104		
Oc1ccc(F)cc1F		14800	20800		
COC1=CC(=O)c2c(c(COc3ccc([N+](=O)[O-])cc3F)c(C)n2C)C1=O		4650	3560		
O=[N+]([O-])c1cccc(O)c1 [3-NITRO-PHENOL]		7130	13900		
COC1=CC(=O)c2c(COc3ccc(C#N)cc3)c(C)n(C)c2C1=O		463	192		
N#Cc1ccc(O)cc1 [4-CYANOPHENOL]		56800	73300		
Oc1ccccn1		68100	68800		
COC1=CC(=O)c2c(c(C(C)Oc3ccc([N+](=O)[O-])cc3)c(C)n2C)C1=O (stereo not given)		1830	1700		
Oc1ccc(C(F)(F)F)cc1		13100	32900		
COC1=CC(=O)c2c(COc3cccnc3)c(C)n(C)c2C1=O		2480	1820		

Compound	inhibition [1] [%]	IC50 (MIA PaCa-2 [2]) [nM]	IC50 (MIA PaCa-2 [3]) [nM]	inhibition [4] [%]	inhibition [5] [%]
COC1=CC(=O)c2c(c(COc3ccccn3)c(C)n2C)C1=O				> 90	
COC1=CC(=O)c2c(COc3ccc([N+](=O)[O-])cc3F)c(C)n(C)c2C1=O	> 90	529	417		
COC1=CC(=O)c2c(COc3ccncc3)c(C)n(C)c2C1=O	> 90	2560	3270		
COC1=CC(=O)c2c(c(COc3ccccc3)c(C)n2C)C1=O		1380	962		
COC1=CC(=O)c2c(COc3ccccc3[N+](=O)[O-])c(C)n(C)c2C1=O	> 90	363	178		
COC1=CC(=O)c2c(COc3ccc(F)cc3F)c(C)n(C)c2C1=O	> 90	255	75		
COC1=CC(=O)c2c(COc3ccc(C(F)(F)F)cc3)c(C)n(C)c2C1=O		496	311		> 90
O=[N+]([O-])c1ccc(O)c([N+](=O)[O-])c1 [2,4-DINITROPHENOL]		15900	22100		
COC1=CC(=O)c2c(COc3ccc(N)cc3)c(C)n(C)c2C1=O		504	160		
Nc1ccc(O)cc1 [4-AMINOPHENOL]		42000	42200		
COC1=CC(=O)c2c(COc3ccccn3)c(C)n(C)c2C1=O	> 90	9580	2390		
COC1=CC(=O)c2c(COc3ccc([N+](=O)[O-])cc3)c(C)n(C)c2C1=O	> 90	638	355		
COC1=CC(=O)c2c(c(COc3cccc([N+](=O)[O-])c3)c(C)n2C)C1=O	> 90	352	258		
Oc1cccnc1		56500	73100		
COC1=CC(=O)c2c(COc3ccccc3)c(C)n(C)c2C1=O		4560	409		
Oc1ccccc1 [PHENOL]		16500	16000		
O=[N+]([O-])c1ccc(O)cc1 [P-NITROPHENOL]		11000	13000		
COC1=CC(=O)c2c(COc3ccc(F)cc3)c(C)n(C)c2C1=O		905	493		> 90
O=[N+]([O-])c1ccc(O)c(F)c1		14300	19200		
